Test results: publication PMC2754219 (Obesity (Silver Spring, Md.), 2009)

Legend:
[1] = test system: obese or overweight subjects; assay: Clinical study: treatment-emergent adverse events, tolerability and withdrawals
[2] = type: in vivo, human; details: week 16; metreleptin 5 mg b.i.d. s.c.
How it was run: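 Predose plasma leptin was measured at week 16 and expressed relative to enrollment concentration. Subjects received a leptin analogue at 5mg b.i.d. s.c., alone or with an amylin analogue at 360 μg b.i.d., each injected separately 15 min before morning and evening meals. Analysis covered the evaluable population; values are mean ± s.e.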

[3] = test system: obese or overweight subjects; assay: Clinical study: fasting lipoprotein and glycemic control parameters; type: in vivo, human; details: enrollment to week 16, evaluable population, mean ± s.e., SEM
How it was run: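 Fasting glucose, insulin, lipids and HOMA-IR were taken as change from enrollment to week 16 after the 4-week amylin analogue lead-in with a 40% caloric-deficit diet. This was followed by randomized s.c. b.i.d. leptin analogue, amylin analogue, or both, and advice to keep a 20% caloric deficit. Evaluable subjects had completed week 16; values are mean ± s.e.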

[4] = test system: nonleptin-deficient obesity; details: doses up to twofold those used in this study; and data on file, Amylin Pharmaceuticals, Inc.; cited from earlier work
[5] = test system: obese or overweight subjects; type: in vivo, human
[6] = ITT population, lead-in and postrandomization periods
[7] = evaluable population, LS mean ± s.e., SEM

## Metreleptin: recombinant methyl-human leptin (metreleptin)
[1]; [6]
  Back pain: 0 (0.0) n (%)
  Constipation: 1 (3.7) n (%)
  Diarrhea: 0 (0.0) n (%)
  Headache: 2 (7.4) n (%)
  Hypersensitivity: 2 (7.4) n (%)
  Influenza: 1 (3.7) n (%)
  Injection site adverse events: 18 (66.7) n (%)
  Nasopharyngitis: 2 (7.4) n (%)
  Nausea: 7 (25.9) n (%)
  Streptococcal pharyngitis: 0 (0.0) n (%)
  Vomiting: 2 (7.4) n (%)
[1]; through week 20, randomized/ITT population
  Withdrew during randomized treatment, reason: Adverse event: 3 (11) n (%)
[2]
  Increase of predose leptin concentrations over enrollment concentrations: 13- to 16 fold
[3]
  Change in HOMA-IR: −0.10 ± 0.29
[3]; fasting serum
  Change in insulin: −0.6 ± 1.1 μIU/ml
[3]; fasting
  Change in HDL: 1.7 ± 1.5 mg/dL
  Change in LDL: 1.1 ± 5.1 mg/dL
  Change in blood glucose: 0.7 ± 1.7 mg/dL
  Change in total cholesterol: 2.7 ± 5.8 mg/dL
  Change in triglycerides: 5.7 ± 13.5 mg/dL
[4]
  Weight loss in previous monotherapy trials: failed to show significant weight loss
[5]; day 1 to week 20, evaluable population, LS mean ± s.e., SEM
  Overall rate of weight change: −0.16 ± 0.06 kg/week
[5]; [7]
  Rate of weight change, Day 1 to week 12: −0.23 ± 0.06 kg/week
  Rate of weight change, Week 12 to week 20: −0.02 ± 0.08 kg/week
[5]; evaluable, rounded figures of the discussion
  Weight loss, percent of initial body weight over 24 weeks: ~ 8%
